17 molecules from ChEMBL document CHEMBL2157993, “Urea-based inhibitors of Trypanosoma brucei methionyl-tRNA synthetase: selectivity and in vivo characterization” (J Med Chem, 2012) can be followed below.

Calls of active or inactive are those of the source. The rule behind the calls is not given here.

The test system of series [1] is Trypanosoma brucei. Description: Binding affinity to Trypanosoma brucei MetRS at 100 uM by thermal shift assay. Summed up:
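Thermal shift (ΔTm) read-out with T. brucei MetRS at 0.4 mg/ml and 5% DMSO; otherwise per an earlier protocol. The test agent was at the single concentration in the curator's line. Repeated three times independently.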

Series [2] has as its system Trypanosoma brucei. Description: Inhibition of protein synthesis in Trypanosoma brucei assessed as reduction in [3H]L-histidine incorporation into proteins incubated for 4 hrs by scintillation counting. Format: functional, organism-based.
Series [3] can be described thus: Permeability across MDCK2-MDR1 cells expressing MDR1 at 3 uM in absence of 2 uM P-gp inhibitor Elacridal by mass spectroscopy. The conditions noted are these: dog, mdck-ii. Format: ADME, cell-based, Canis lupus familiaris. Summed up: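 MDR1-MDCKII cells seeded on Transwell inserts and assayed 3 days later at 37°C in HBSS with glucose and HEPES. Monolayers preincubated about 30 min with or without 2 μM elacridar, then given compound at 3 μM final (apical). After 60 min shaking, both chambers were sampled for MS. Integrity checked by Lucifer Yellow and TEER. Triplicate. Papp(A-B) and AQ calculated.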

The nature of series [4]: Drug level in Swiss Webster mouse brain at 5 mg/kg, ip after 60 mins by MS/MS method. Format: ADME, organism-based. Also noted: dose 5 mg/kg, route intraperitoneal. The conditions noted are these: read-out: Drug uptake. A digest of the protocol: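 Female Swiss Webster mice, 6-8 weeks old, three per compound, given 5 mg/kg IP in 5% DMSO/3% EtOH/7% Tween 80 saline. Killed at 1 h. Plasma and homogenised brain extracted with acetonitrile containing an extraction standard, with spiked blank brains used for standardisation. Quantified by LC-MS/MS.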

Series [5] has as its target ATP-dependent translocase ABCB1 (Homo sapiens, UniProt P08183). Kind of series: Binding affinity to MDR1 expressed in MDCK2 cells assessed as absorptive quotient at 3 uM in absence of 2 uM by mass spectroscopy. The class given is ADME, cell-based. The conditions noted are these: dog, mdck-ii. Summed up: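 Monolayers preincubated about 30 min with or without 2 μM elacridar, then given compound at 3 μM final (apical). After 60 min shaking, both chambers were sampled for MS. Integrity checked by Lucifer Yellow and TEER. Triplicate. Papp(A-B) and AQ calculated.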

Series [6] can be described thus: Selectivity index, ratio of EC50 for human CRL8155 cells to EC50 for Trypanosoma brucei brucei 427. Format: toxicity. The conditions noted are these: read-out: Ratio EC50.
Series [7] can be described thus: Selectivity index, ratio of EC50 for human HepG2 cells to EC50 for Trypanosoma brucei brucei 427. The class given is toxicity, cell-based. The conditions noted are these: read-out: Ratio EC50.
Series [8] in a line: Inhibition of Trypanosoma brucei MetRS aminoacylation activity assessed as reduction in [3H]methionine incorporation into Escherichia coli tRNA pre-incubated for 15 mins before tRNA addition and measured after 120 mins by scintillation counting. Summed up: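 Recombinant enzyme at 10 nM, preincubated 15 min with 12-point two-fold inhibitor dilutions in 25 mM HEPES pH 7.9, 10 mM MgCl2, 50 mM KCl, spermine, BSA, DTT, 1% DMSO and pyrophosphatase. Reaction started with 400 μg/mL E. coli tRNA, 0.1 mM ATP and 250 nM [3H]methionine, run 120 min at room temperature. TCA-precipitated and filtered for scintillation counting. Quadruplicate, with IC50 by sigmoidal fit.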

Series [9] can be described thus: Selectivity ratio of IC50 for human MetRS to IC50 for Trypanosoma brucei MetRS. Summed up: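 Ratio of the human mitochondrial MetRS IC50 to the T. brucei MetRS IC50, each from a [3H]methionine aminoacylation assay.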
Series [10] deals with Trypanosoma brucei brucei. Description: Growth inhibition of Trypanosoma brucei brucei 427 blood stream forms after 48 hrs by alamar blue assay. The class given is functional, organism-based. The conditions noted are these: Trypanosoma brucei, 427, 48 h. Summed up: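 Strain 427 bloodstream forms cultured in HMI-9 with 10% FBS at 37°C, 5% CO2. Triplicate wells seeded at 5×10^4 trypomastigotes with serial compound dilutions from 20 mM DMSO stocks. AlamarBlue read-out at 48 h, with pentamidine as the positive control.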
On the technique in general: The colour change of resazurin is a common sign of viable cells or microbes.

The next series has as its system HepG2. Kind of series: Cytotoxicity against human HepG2 cells incubated for 48 hrs by alamar blue assay. The class given is cell-based. The conditions noted are these: HepG2, 48 h. A digest of the protocol:
(§1)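 […] cells in RPMI or HepG2 cells in DMEM/F-12, each with 10% serum, seeded at 5×10^3 per well. Exposed to serial compound dilutions for 48 h.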

Series [11] in a line: Cytotoxicity against human CRL8155 cells incubated for 48 hrs by alamar blue assay. Format: cell-based. The conditions noted are these: CRL8155, 48 h. A digest of the protocol:
as §1

For orientation: ΔTm means the shift of the melting midpoint relative to a reference. The Papp is the rate of passage across a membrane or cell layer, normalised by area and donor concentration. Read a high Papp as ready permeation. A word on the IC50: it is the concentration needed to halve the response being measured. What is called EC50 is the concentration at which the effect is half-maximal. Higher therefore signals weaker potency.

ATP-dependent translocase ABCB1, sequence (P08183 whole entry): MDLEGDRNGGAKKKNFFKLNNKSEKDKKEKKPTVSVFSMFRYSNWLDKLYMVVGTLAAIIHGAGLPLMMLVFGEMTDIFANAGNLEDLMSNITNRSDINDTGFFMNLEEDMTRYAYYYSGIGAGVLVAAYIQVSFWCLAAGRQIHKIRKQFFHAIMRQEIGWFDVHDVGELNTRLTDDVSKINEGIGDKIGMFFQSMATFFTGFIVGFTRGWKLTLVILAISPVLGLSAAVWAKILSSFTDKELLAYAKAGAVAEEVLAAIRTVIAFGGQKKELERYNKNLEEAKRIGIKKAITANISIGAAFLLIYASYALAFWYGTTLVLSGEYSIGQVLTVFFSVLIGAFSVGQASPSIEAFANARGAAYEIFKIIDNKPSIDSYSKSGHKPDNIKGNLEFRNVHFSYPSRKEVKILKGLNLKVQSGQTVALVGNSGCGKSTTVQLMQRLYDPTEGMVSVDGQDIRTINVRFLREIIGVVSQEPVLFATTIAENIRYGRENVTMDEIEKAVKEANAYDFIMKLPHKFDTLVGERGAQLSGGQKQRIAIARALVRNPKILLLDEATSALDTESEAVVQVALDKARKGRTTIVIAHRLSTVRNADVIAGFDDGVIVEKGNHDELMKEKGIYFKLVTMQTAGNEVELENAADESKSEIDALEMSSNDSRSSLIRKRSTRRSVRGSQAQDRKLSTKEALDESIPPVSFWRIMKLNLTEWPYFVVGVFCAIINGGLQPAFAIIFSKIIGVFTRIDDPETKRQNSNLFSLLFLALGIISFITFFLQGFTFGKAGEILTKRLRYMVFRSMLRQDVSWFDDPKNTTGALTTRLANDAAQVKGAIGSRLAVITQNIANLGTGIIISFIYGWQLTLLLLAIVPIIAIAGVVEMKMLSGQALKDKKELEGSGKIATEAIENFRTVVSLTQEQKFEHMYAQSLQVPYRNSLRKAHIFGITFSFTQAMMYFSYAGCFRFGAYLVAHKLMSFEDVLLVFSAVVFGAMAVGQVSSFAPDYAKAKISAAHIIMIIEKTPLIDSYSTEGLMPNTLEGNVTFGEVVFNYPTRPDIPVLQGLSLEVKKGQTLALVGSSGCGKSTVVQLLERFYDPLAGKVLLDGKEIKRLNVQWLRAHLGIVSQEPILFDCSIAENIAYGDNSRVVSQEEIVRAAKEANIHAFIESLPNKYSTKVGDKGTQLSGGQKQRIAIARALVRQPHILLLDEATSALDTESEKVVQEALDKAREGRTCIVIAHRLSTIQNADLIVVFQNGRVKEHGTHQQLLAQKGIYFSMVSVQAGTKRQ

With `O=C(NCCCNCc1cc(Cl)cc(Cl)c1)Nc1ccc(Cl)cc1`, the ΔTm in the series with Trypanosoma brucei [1] stood at 5.7 °C.

Take `COc1ccc(CNCCCNC(=O)Nc2ccccc2)cc1`: the ΔTm in the series with Trypanosoma brucei [1] came out at 1.1 °C.

On to `NCCCC(N)(C(=O)O)C(F)F` (configuration not stated), for which, in the series with Trypanosoma brucei [2], the inhibition entry was “inactive”.

On to `Oc1cc(NCCCNCc2cc(Cl)cc(Cl)c2)nc2ccccc12`, for which the Papp in [3] came out at 29 nm/s. Besides, the concentration at 1 h in series [4] was under 3 nM. In addition, the AQ in series [5] stood at 0.36. The inhibition result in the series on Trypanosoma brucei [2] is “Dose-dependent effect”. Further, the selectivity ratio in series [6] and in [7] was 27 throughout.

Take `O=C(NCCCNCc1cc(Cl)cc(Cl)c1)Nc1cccs1`: in the series with Trypanosoma brucei [1], the ΔTm was determined as 7.6 °C. The IC50 in series [8] came to 0.064 µM. In addition, the Ratio IC50 in [9] is 48. Further, the EC50 in [10] stood at 0.35 µM; with HepG2, 14.5 µM.

As for `O=C(NCCCNCc1ccccc1)Nc1ccccc1`, the ΔTm in the series with Trypanosoma brucei [1] is 1.3 °C.

`O=C(NCCCNCc1cccc(Cl)c1)Nc1ccccc1`: the ΔTm in the series with Trypanosoma brucei [1] was 5.5 °C.

Turning to `O=C(NCCCNCc1cc(Cl)cc(Cl)c1)Nc1cccc(Cl)c1`, the ΔTm with Trypanosoma brucei [1] turned out to be 5.2 °C.

As for `COc1ccccc1CNCCCNC(=O)Nc1ccccc1`, the ΔTm in the series on Trypanosoma brucei [1] was 1.1 °C.

For the molecule `O=C(NCCCNCc1cc(Cl)cc(Cl)c1)Nc1ccncc1`, the ΔTm with Trypanosoma brucei [1] amounted to 3.1 °C.

`O=C(NCCCNCc1cc(Cl)cc(Cl)c1)Nc1ccccc1F`: in the series on Trypanosoma brucei [1], the ΔTm turned out to be 7.3 °C.

`COc1cc(Cl)cc(CNCCCNC(=O)Nc2ccccc2)c1`: the ΔTm with Trypanosoma brucei [1] was found to be 7.7 °C. The IC50 in [8] is 0.045 µM. The Ratio IC50 in series [9] stood at 186. Moreover, the EC50 is 0.33 µM in [10] and 20 µM in series [11]. The molecule further registered a Papp in series [3] of 73 nm/s. Besides, in series [5], the AQ amounted to 0.49.

With `Nc1cccc(NC(=O)NCCCNCc2cc(Cl)cc(Cl)c2)c1`, in the series on Trypanosoma brucei [1], the ΔTm amounted to 4.3 °C.

As to `O=C(NCCCNCc1cc(Cl)cc(Cl)c1)Nc1ccc(O)cc1`, in the series on Trypanosoma brucei [1], the ΔTm came to 5.8 °C.

For the molecule `CCOc1cccc(CNCCCNC(=O)Nc2ccccc2)c1`, the ΔTm with Trypanosoma brucei [1] turned out to be 2.7 °C.

Regarding `O=C(NCCCNCc1cc(Cl)cc(Cl)c1)Nc1cccnc1`, the ΔTm in the series on Trypanosoma brucei [1] stood at 7.1 °C.

For the molecule `Nc1ccccc1NC(=O)NCCCNCc1cc(Cl)cc(Cl)c1`, in the series with Trypanosoma brucei [1], the ΔTm worked out at 4.7 °C.
